Assay results gathered from unrelated publications.
Lines come from different studies, so protocols differ.
Target: STE20-like serine/threonine-protein kinase (SLK, Homo sapiens, UniProt Q9H2G2)

N#CC1(c2ccccn2)CCN(Cc2cc(C(=O)O)c(=O)n3ccccc23)CC1
remaining binding (cell-free assay; competition with immobilised ligand; 1 µM): 99%

Cn1cc(-c2cccc(N3CCc4c(sc5c4CC(C)(C)C5)C3=O)c2CO)cc(Nc2ccncn2)c1=O
inhibition (enzyme activity; inhibitor; 1 µM): 4%

Cc1nn(C)cc1-c1nc2c(N3CCN(Cc4ccc(Cl)cc4)CC3)c(Cl)cnc2[nH]1
remaining binding (binding; competition with immobilised ligand; 1 µM): 100%

Nc1ncc(-c2nc(N3CCOCC3)nc(N3CCOCC3)n2)c(C(F)F)n1
remaining binding (binding; competition with immobilised ligand; 10 µM): 24%

COc1cc(Nc2ncc(F)c(Nc3ccc4c(n3)NC(=O)C(C)(C)O4)n2)cc(OC)c1OC
inhibition (binding; 10 µM): 100%

CC(C)(C)c1cc(C=C(C#N)C#N)cc(Br)c1O
remaining activity (enzyme activity; inhibitor; 0.5 µM): 94.7%

Cn1cc(-c2cc(F)cc(N3CCn4c(cc5c4CCCC5)C3=O)c2CO)cc(Nc2ccc(N3CCN(C4COC4)CC3)cn2)c1=O
inhibition (enzyme activity; inhibitor; 0.1 µM): 4%

COc1ncccc1-c1cnn2ccc(N3CCN(C(=O)OC(C)C)CC3)nc12
remaining binding (binding; competition with immobilised ligand; 1 µM): 100%

O=c1[nH]c2ccccc2n1C1CCN(Cc2ccc(-c3[nH]c4cc5ncnc5cc4nc3-c3ccccc3)cc2)CC1
remaining signal (cell-free assay; 0.5 µM): 97.7%

Cn1cncc1[C@@](O)(COc1ccc(C#N)cc1-c1ccc(OC(F)(F)F)cc1)c1ccc(C#N)cc1
remaining binding (cell-free assay; competition with immobilised ligand; 1 µM): 100%
